This is a sample that favours compounds with a hit; in the whole collection about 2.1% have one here.
CRFBP-R2 block: CRF-BP/CRF-R2 complex antagonism; HEK293 CRF-R2/CRF-BP, CRF-induced calcium fluorescence; inhibition, % at 11.8 µM; 0.59% of 350,000 active;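 active = inhibition of the ligand-induced calcium signal above about 50% at the single tested concentration, limit read from the data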
iPSC survival up: increases survival of single human iPS cells | hiPSC single-cell survival, ATPlite luminescence; 100% = ROCK inhibitor wells, 0% = DMSO | survival enhancement, % at 20 µM | 0.044% of 360,000 active | AID 602274; in the data active = survival enhancement above about 18%;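 also: cells exposed to compounds for 16 hours before the ATP read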
H9c2 protect: modulators protecting cardiomyocytes from myocardial damage | AID 588492 | 0.63% of 360,000 active | H9c2 cardiomyocytes, H2O2 injury protection, ATPLite, 2 h | protection from H2O2 cell death, % at 20 µM;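 active = compounds giving at least 50% protection of heart cells from peroxide-induced death in the single-dose screen, raw or plate-pattern-corrected value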;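 also: 0% = DMSO wells with peroxide and 100% = DMSO wells without peroxide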
CRFBP-R2 agonist: agonists of human CRF-binding protein/CRF-R2 receptor complex | AID 588473 | activation, % at 13.2 µM | 0.46% of 350,000 active | HEK293 CRF-R2/CRF-BP, calcium dye fluorescence (FLIPR); percent of saturating CRF peptide response;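 active = activation of at least 50%, plus an integration ratio under a set limit after plate pattern correction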;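 also: plate controls were neutral control wells without compound for no effect and CRF at EC100 for full effect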
MIN6 prolif: MIN6 beta-cell proliferation induction | MIN6 cells proliferation, ATPlite luminescence, 48 h; cells starved in 0.2% serum; 100% = growth in 10% serum | proliferation, % at 10 µM | 0.29% of 330,000 active;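 active = compounds whose signal lies at least 3.5 SD above the mean of all wells on their plate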;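 also: 0% = DMSO-treated cells in low-serum medium and 100% = 10% serum control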
UCH37 DUB inh: inhibitors of human deubiquitinating enzyme UCH37; Q9Y5K5; purified proteasome/UCH37, Ub-AMC cleavage fluorescence; inhibition, % (no concentration beside the values); 0.33% of 330,000 active;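 active = mean inhibition over replicate wells above about 20%, limit read from the data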;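 also: 0% = compound-free wells with enzyme and 100% = wells lacking proteasome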
Target sequence (Q9Y5K5 whole entry, looked up): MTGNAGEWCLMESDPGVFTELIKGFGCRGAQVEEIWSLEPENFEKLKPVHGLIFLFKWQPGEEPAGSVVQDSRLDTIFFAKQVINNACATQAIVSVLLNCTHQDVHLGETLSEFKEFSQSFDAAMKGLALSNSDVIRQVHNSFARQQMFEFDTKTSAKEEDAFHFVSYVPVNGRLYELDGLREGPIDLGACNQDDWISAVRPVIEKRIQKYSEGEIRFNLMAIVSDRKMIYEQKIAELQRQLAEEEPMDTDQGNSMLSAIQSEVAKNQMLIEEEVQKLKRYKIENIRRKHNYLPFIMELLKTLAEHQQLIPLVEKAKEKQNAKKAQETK
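Signal – fluorescence, ex 355 nm, em 460 nm · System – Proteasome-bound UCH37 · Input – 0.15 nM proteasome as dispensed · Timing – 30 min preincubation with enzyme, 25 min cleavage at room temperature · Read-out basis – percent inhibition of cleavage signal versus uninhibited and no-proteasome wells · Medium – Tris-HCl pH 7.4 with ATP-MgCl2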
An asterisk follows results filed as active; x = not tested or not shown.

SMILES | CRFBP-R2 block | iPSC survival up | H9c2 protect | CRFBP-R2 agonist | MIN6 prolif | UCH37 DUB inh
CC(CCC(C)C)=NNC(=S)NCc1ccccc1 | x | x | x | x | x | 0
CCn1c(Oc2ccccc2C)nc2c1c(=O)n(C)c(=O)n2C | 6 | 1 | -3 | -2 | 2 | 4
O=[N+]([O-])c1ccc(N/N=C/c2sc(N3CCOCC3)nc2-c2ccccc2)c(S(=O)(=O)Nc2ccccc2Cl)c1 | -39 | -2 | -15 | 67* | x | x
COc1ccc(C(C(=O)NCC2CCCO2)N(Cc2cccs2)C(=O)c2snc(C(N)=O)c2N)cc1OC (stereo not drawn) | -11 | 0 | 30 | -1 | -1 | x
Cn1cccc1/C=C1/SC(=S)N(CC(=O)O)C1=O | 11 | 1 | -1 | 5 | -1 | 23*
O=c1[nH]c2ccccc2c(=O)n1Cc1ccco1 | -4 | 4 | 0 | 0 | 1 | 21*
O=S(=O)(Nc1nc(-c2sccc2Cl)cs1)c1cc(Cl)ccc1Cl | 59* | -2 | 2 | -1 | -6 | 10
Cc1ccccc1N=Cc1cccc(O)c1O | -4 | -2 | 58* | 1 | -2 | 2
CCOc1ccc(C=Nn2c(SC)nnc2-c2ccccc2)cc1OCC | x | x | x | x | x | 2
O=C(NN=Cc1ccc(-c2cccc(C(F)(F)F)c2)o1)c1ccccc1Br | x | x | x | x | x | -12
Cc1c(C=O)c2ccccn2c1C(=O)c1ccc(Cl)c([N+](=O)[O-])c1 | 3 | 0 | 51* | 0 | -6 | 3
COc1cc(NC(=O)COC(=O)CON=C(C)c2ccc3c(c2)OCO3)cc(OC)c1 | x | x | x | x | x | 0
Clc1ccc2nc3c4ccccc4cnn3c2c1 | -7 | -4 | -8 | -1 | -3 | 1
COc1ccc(OC)c(-c2nc(CN3CCCCC3c3cccnc3)c(C)o2)c1 (stereo not drawn) | -3 | -2 | 4 | 2 | 6 | -26
CCCCCCc1cc2cc(S(=O)(=O)c3ccc(Cl)cc3)c(=O)oc2cc1O | -7 | 0 | -9 | 44 | -8 | -299
Cc1nn(Cc2ccccc2)c(Cl)c1C=NNC(=O)CNc1cccc(C(F)(F)F)c1 | x | x | x | x | x | 3
COc1ccc(C=Nn2nnnc2N)cc1OC | x | x | x | x | x | -14
COc1cc2nc(C3CCC3)nc(N3CCN(c4ccccn4)CC3)c2cc1OC | -4 | -2 | 60* | 1 | -4 | x
COc1ccc(C=Cc2ccc3ccccc3n2)c(OC)c1 | -7 | -4 | -9 | 80* | x | x
CC(C)COc1ccc(CNC(=S)Nc2ccccc2)cc1Cl | 107* | -1 | -14 | 4 | -4 | 2
COC(=O)c1ccc(C(=O)OC)c(NC(=O)COC(=O)C23CC4CC(CC(O)(C4)C2)C3)c1 | -12 | 2 | 88* | 0 | 2 | -4
OC(CN1C2=NCCCN2c2ccccc21)c1ccc2c(c1)OCO2 (stereo not drawn) | 0 | -5 | 27 | 0 | 4 | 3
COc1ccc(C=NN(C(C)=O)c2nc(-c3ccc(C)cc3)cs2)cc1 | x | x | x | x | x | 1
Cc1cc(C=c2sc3nc4ccccc4n3c2=O)c(C)n1-c1ccccn1 | x | x | x | x | x | -4
COc1cccc(CN(C)C(=O)c2cccc(S(=O)(=O)N3CCN(c4ccccc4)CC3)c2)c1OC | 117* | 0 | -16 | 0 | x | 1
SMILES | CRFBP-R2 block | iPSC survival up | H9c2 protect | CRFBP-R2 agonist | MIN6 prolif | UCH37 DUB inh
COc1cc(NC(=O)c2c(OC)cccc2OC)ccc1NC(=O)c1cc2ccccc2o1 | 2 | -1 | 54* | 0 | 0 | 3
ON=C1CCCC/C1=C\c1ccccc1 | x | x | x | x | x | 6
Cc1cc(OC(F)F)ccc1NC(=O)Nc1ccc2c(c1)OCO2 | -2 | 0 | 10 | 2 | -2 | 4
CCCNCCC(c1ccco1)c1ccccc1OC (stereo not drawn) | 56* | -3 | 2 | 0 | 3 | 1
CCCC(=NCc1ccccc1)C1=C(O)C(C(=O)OC)C(C)(C)CC1=O (stereo not drawn) | 20 | 0 | 8 | -1 | 1 | 5
CC(C)CSc1nnc2[nH]c(=O)cc(N)n12 | 96* | 10 | -6 | 1 | 3 | 1
